An excerpt weighted towards active compounds, which were near 2.3% of everything screened.
TAAR1 agonist – agonists of human TAAR1; CHO RD-HGA16 TAAR1, Fluo-8 calcium fluorescence; vehicle wells 0%, saturating PEA agonist 100%; activation, % at 3 µM; 360,000 compounds, 0.99% hits;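 active means activation above the mean activation of all test compounds in the run plus 3 SD, cut at about 38% in these data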
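System: CHO-derived RD-HGA16 cells with stable Gα16 and human TAAR1. Times: 17-24 h plating, Fluo-8 75 min 37 °C, 30 min RT. Measured by: calcium-sensitive Fluo-8 signal, excitation 470-495, emission 515-575 nm. Read-out basis: % activation relative to PEA EC100 response. Control set: DMSO and PEA EC100. Repeats: no replicates (n 1).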
OXTR agonist – human OXTR agonism; P30559; CHO-OTR cells, Fluo-8 calcium fluorescence; normalized: DMSO 0%, oxytocin 100%; activation, % at 3 µM; 320,000 compounds, 0.32% hits; AID 2435;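 active means activation above the mean of all tested compounds plus 3 SD, cutoff set per screening run, cut at about 20% in these data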;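 further: peak over basal fluorescence ratio from a 100 s FLIPR kinetic read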
Target sequence (P30559 whole entry, looked up): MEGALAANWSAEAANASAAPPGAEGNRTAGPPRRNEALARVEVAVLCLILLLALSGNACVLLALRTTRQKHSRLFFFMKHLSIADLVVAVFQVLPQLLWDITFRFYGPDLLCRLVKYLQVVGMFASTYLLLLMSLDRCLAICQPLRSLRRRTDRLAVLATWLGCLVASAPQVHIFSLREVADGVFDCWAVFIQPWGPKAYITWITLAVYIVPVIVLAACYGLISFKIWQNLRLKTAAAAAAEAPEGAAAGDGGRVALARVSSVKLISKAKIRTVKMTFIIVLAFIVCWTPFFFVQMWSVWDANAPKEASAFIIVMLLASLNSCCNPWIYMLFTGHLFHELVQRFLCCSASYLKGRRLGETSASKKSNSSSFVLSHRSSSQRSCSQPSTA
OXTR potentiate – potentiators of human oxytocin receptor. P30559. CHO-OTR cells, Fluo-8 calcium fluorescence, potentiator mode; 0% = oxytocin EC15, 100% = EC100. activation, % at 3 µM. 320,000 compounds, 0.061% hits. AID 2445;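 active means activation above that plate's cutoff, the mean activation of tested compounds plus 3 SD, cut at about 6.6% in these data, passing the limit was not always enough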;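 further: 100% uses oxytocin at 75 nM as the full agonist control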
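Measured by – Fluo-8 calcium dye fluorescence · Test system – human OTR in CHO cells · Dosing – one concentration, 3.0 µM compound · Controls – EC15 oxytocin alone as 0%, 75 nM oxytocin as 100% · Evaluation – normalized max/min fluorescence ratio, % activation · Timing – 6 min pre-incubation, 100 s read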
V1R ag counter – V1a receptor agonism, counter-screen for OXTR agonists; P37288; CHO-V1R cells, Fluo-8 calcium fluorescence, agonist mode; 0% DMSO, 100% 3 nM vasopressin; AID 2797; activation, % at 3 µM; 320,000 compounds, 0.25% hits;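 active means activation above the mean activation of all tested compounds plus 3 SD, per screening run, cut at about 20% in these data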;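 further: signal is peak over basal fluorescence ratio across a 100 second FLIPR read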
Target sequence (P37288 whole entry, looked up): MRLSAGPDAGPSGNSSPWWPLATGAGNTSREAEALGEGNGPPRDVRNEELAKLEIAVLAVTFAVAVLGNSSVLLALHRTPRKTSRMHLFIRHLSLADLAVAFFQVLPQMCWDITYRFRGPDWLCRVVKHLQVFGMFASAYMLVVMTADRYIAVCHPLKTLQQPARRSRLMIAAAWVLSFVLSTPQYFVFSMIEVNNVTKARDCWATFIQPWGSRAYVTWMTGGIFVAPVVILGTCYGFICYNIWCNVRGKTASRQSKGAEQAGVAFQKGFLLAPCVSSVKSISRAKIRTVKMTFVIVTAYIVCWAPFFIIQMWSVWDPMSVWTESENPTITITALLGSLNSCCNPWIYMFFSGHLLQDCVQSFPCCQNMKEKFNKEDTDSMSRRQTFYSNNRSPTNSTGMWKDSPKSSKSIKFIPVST
TAAR1 antagonist – antagonists of human TAAR1; Q96RJ0; CHO RD-HGA16 TAAR1, Fluo-8 calcium fluorescence, antagonist; inhibition, % at 3 µM; 360,000 compounds, 1.5% hits;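 active means inhibition above a per-plate cutoff, the mean inhibition of test compounds on that plate plus 3 SD, cut at about 49% in these data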;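 further: 0% = DMSO plus EC80 beta-PEA response and 100% = DMSO alone without agonist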
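System: CHO RD-HGA16 cells bearing hTAAR1. Reagent: EC80 β-phenethylamine stimulus. Schedule: seeding 17-24 h prior, 75-min 37 °C, 30-min RT dye loading. Signal: Fluo-8 intracellular calcium dye fluorescence, real-time kinetic reads. Read-out: % inhibition from peak post-agonist over basal fluorescence ratio. Benchmarks: vehicle wells and EC80 agonist wells. Replicates: n of 1.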
nonsel antag count – nonselective antagonist in TAAR1 antagonist counter-screen. shares compounds with TAAR1 antagonist. counterscreen cell line, calcium fluorescence, antagonist mode. inhibition, % at 3 µM. 2,400 compounds, 77% hits; in the data active means inhibition above about 22%;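 further: CHO-Ga16 host cells stimulated with ATP at an EC80 level; 0% = agonist EC80 plus vehicle and 100% = vehicle without agonist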
TAAR1 antag conf – confirmation of human TAAR1 antagonists. shares compounds with TAAR1 antagonist. TAAR1-expressing cells, fluorescence antagonist read-out. inhibition, % at 3 µM. 2,400 compounds, 40% hits; in the data active means inhibition above about 49%;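 further: CHO-Ga16 host cells challenged with agonist PEA near its EC80; 0% = agonist at EC80 plus vehicle and 100% = vehicle with no agonist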
Ga16 nonsel ag – nonselective Ga16 agonism, counter-screen | shares compounds with TAAR1 antagonist | Ga16-expressing cells, calcium fluorescence, agonist counterscreen | activation, % at 3 µM | 2,400 compounds, 18% hits; in the data active means activation above about 12%;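 further: 0% = vehicle wells and 100% = saturating stimulus response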
TAAR1 ag count – counter-screen for human TAAR1 antagonists: TAAR1 agonists; 2,400 compounds, 2% hits; AID 651955; hTAAR1 cell line, fluorescence activation, agonist mode; shares compounds with TAAR1 antagonist; activation, % at 3 µM; in the data active means activation above about 37%;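 further: CHO cells stably expressing TAAR1 with calcium dye readout; 0% = DMSO vehicle and 100% = full agonist response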
* marks the source's active call; other numbers are inactive results; x = no result given.

SMILES | TAAR1 agonist | OXTR agonist | OXTR potentiate | V1R ag counter | TAAR1 antagonist | nonsel antag count | TAAR1 antag conf | Ga16 nonsel ag | TAAR1 ag count
NS(=O)(=O)c1ccc(CNC(=O)c2cc(-c3ccccc3)nc3ccccc23)cc1 | 10 | 1 | 0 | 0 | 65* | 32* | 41 | 7 | 5
COc1cc(-c2cc(C(=O)NCc3ccco3)c3ccccc3n2)cc(OC)c1OC | 11 | 5 | -6 | 4 | 57* | 23* | 42 | 8 | 7
CCOCC(=O)Nc1c(C(=O)Nc2ccc3c(c2)OCCO3)oc2ccccc12 | 0 | -2 | -8 | -2 | 22 | x | x | x | x
CCc1ccc(/C=N/NC(=O)c2ccccn2)cc1 | 1 | -1 | -8 | 0 | -6 | x | x | x | x
Cc1ccc[n+](CC(=O)N2CCCCC2)c1C | 0 | 0 | -16 | 0 | -1 | x | x | x | x
CCN(CCO)c1ccc(N=Nc2cc(C)[nH]n2)cc1 | 3 | 2 | 3 | 1 | 0 | x | x | x | x
COc1cc2c(cc1NC(=O)COC(=O)Cn1cnc3ccccc31)oc1ccccc12 | 11 | x | x | x | 49* | 18 | 13 | 5 | 1
Cc1cnc(NC(=O)c2ccc(F)c(S(=O)(=O)N3CCOCC3)c2)s1 | 3 | 2 | -5 | 2 | -22 | x | x | x | x
CCc1nnc(NC(=O)CCC(=O)N2CCN(CCc3ccccc3)CC2)s1 | 4 | 0 | -1 | 0 | -41 | x | x | x | x
OCC(CCc1c[nH]c2ccccc12)c1c[nH]c2ccccc12 (centres undefined) | 25 | x | x | x | 53* | 24* | 29 | 7 | 11
Cc1ccc(C)c(N2CCN(C(=O)CCc3nc(-c4ccccc4F)no3)CC2)c1 | 8 | x | x | x | 64* | 18 | 40 | 7 | 10
COc1ccc(OC)c(/C=C2\SC(=S)N(NS(=O)(=O)c3ccc(C)cc3)C2=O)c1 | 0 | -2 | -10 | 0 | -5 | x | x | x | x
Cc1cc(C)c2nc(NNC(=O)c3cc(-c4cccs4)nc4ccccc34)sc2c1 | 16 | 0 | -8 | 1 | 56* | 35* | 50* | 11 | 9
CC(=O)c1c(C)[nH]c(C(=O)COC(=O)CN(C)S(=O)(=O)c2ccc(Cl)cc2)c1C | 23 | 12 | -15 | 10 | 53* | 40* | 42 | 18* | 11
Cc1ccc(C(C)C)c(OCCNC(=O)c2ccccc2O)c1 | 2 | -2 | -17 | 3 | 58* | 17 | 40 | 3 | 3
Cc1nc2ccc(Br)cn2c1C(=O)N/N=C\c1ccccc1Cl | 2 | -1 | -20 | 0 | -1 | x | x | x | x
CC(C)(C)OC(=O)N1CCC(C(=O)Nc2cccc(C(=O)NCCCCc3ccccc3)c2)CC1 | 16 | x | x | x | 66* | 37* | 44 | 13* | 12
O=C(NCCc1cccs1)C1CC(c2ccccc2F)=NO1 (centres undefined) | 37 | -1 | 0 | 1 | 74* | 0 | 81* | 2 | 68*
O=C(Cn1cnc2cc([N+](=O)[O-])ccc2c1=O)NCc1ccc(Cl)cc1 | 14 | 8 | -13 | 6 | 9 | x | x | x | x
CCc1nc2c(OCCC3CCCCC3)cccn2c1N(C=O)Cc1ccc(OC)cc1 | 1 | x | x | x | -23 | x | x | x | x
CC1CCCN(c2ccc(C(=O)Nc3ccc4c(c3)OCO4)cc2[N+](=O)[O-])C1 (centres undefined) | 0 | -3 | -9 | -1 | 70* | 25* | 73* | 7 | 8
O=C(COc1ccccc1)Nc1ccccc1C(=O)NC1CC1 | 3 | -1 | -8 | 0 | 0 | x | x | x | x
Cc1ccc(C(=O)Nc2ccc(C)c(S(=O)(=O)Nc3ccccc3Cl)c2)s1 | 5 | -2 | -9 | 1 | 68* | 20 | 23 | 3 | -1
COc1ccc(OC)c(NC(=O)C2CCCN(S(=O)(=O)c3cccc4cccnc34)C2)c1 (centres undefined) | 12 | -2 | 4 | 1 | 60* | 24* | 40 | 9 | 7
Cn1nccc1-c1coc2c(C(=O)NCc3ccccc3)cccc12 | 2 | x | x | x | 0 | x | x | x | x
SMILES | TAAR1 agonist | OXTR agonist | OXTR potentiate | V1R ag counter | TAAR1 antagonist | nonsel antag count | TAAR1 antag conf | Ga16 nonsel ag | TAAR1 ag count
COCCNC(=O)C(=O)NCC1OCCN1S(=O)(=O)c1cccs1 (centres undefined) | 4 | 0 | 1 | 0 | -2 | x | x | x | x
COc1cccc(N(C(=O)c2snc(C(N)=O)c2N)C(C(=O)NCC2CCCO2)c2ccc(F)cc2)c1 (centres undefined) | 3 | 2 | -10 | 1 | 10 | x | x | x | x
CC(C)CNc1cccc2c1S(=O)(=O)N(Cc1ccc(F)cc1)[C@@H](C)[C@H](c1ccccc1)O2 | 3 | x | x | x | -27 | x | x | x | x
CCN(CC)CCCN1C(=O)CSC1c1ccc2c(c1)OCO2 (centres undefined) | 1 | 0 | -3 | 1 | -11 | x | x | x | x
COc1ccc(-n2c(SCC(=O)NCC3CCCO3)nc3ccccc3c2=O)cc1Cl (centres undefined) | 2 | x | x | x | -8 | x | x | x | x
CN(C)S(=O)(=O)c1cc(NC(=O)CNCCN2CCOCC2)ccc1Cl | 0 | 0 | -3 | 0 | 105* | 8 | -3 | 3 | 5
O=C(CCn1cnnn1)Nc1ccccc1 | 2 | 0 | 6 | 0 | 1 | x | x | x | x
O=C(N/N=C/c1cccc(NC(=O)c2ccc(Cl)cc2)c1)c1cccc(O)c1 | 4 | -1 | 0 | 0 | 73* | 26* | 38 | 6 | 5
CCOc1ccc(/C=C2\SC(=O)N(CCNC(=O)C3COc4ccccc4O3)C2=O)cc1OC (centres undefined) | 9 | 7 | -12 | 5 | 78* | 35* | 47 | 9 | 4
O=C(CSc1nnc(-c2ccc(Br)cc2)o1)Nc1cccc2ccccc12 | 20 | -1 | 0 | 0 | 59* | 30* | 19 | 5 | 4
COc1ccc(N2CCN(C(=O)COC(=O)CCOc3cc(C)ccc3C)CC2)cc1 | 10 | 2 | -16 | 4 | 51* | 40* | 52* | 12* | 7
CC(=O)c1ccc(N2CCN(C(C)C(=O)Nc3ccc4c(c3)OCCO4)CC2)cc1 (centres undefined) | -1 | 1 | -1 | 1 | -16 | x | x | x | x
O=S1(=O)CC(N2CCSCC2)CN1Cc1cn(Cc2ccc(F)cc2)nn1 (centres undefined) | -1 | x | x | x | -2 | x | x | x | x

Screening data deposited in PubChem BioAssay by The Scripps Research Institute Molecular Screening Center.
